Measured values as given in ChEMBL document CHEMBL4627359, “Design, synthesis and biological evaluation of spiropyrazolopyridone derivatives as potent dengue virus inhibitors” (Bioorg Med Chem Lett, 2020).

Experiments:
dengue virus type 1 = experiment: Antiviral activity against DENV1 infected in human Huh7 cells; assay type: functional, organism-based; settings: Huh-7
In short: (§1)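 Huh7 cells stably carrying a DENV replicon (serotype 1, 2, 3 or 4) with Renilla luciferase and neomycin-resistance genes. Seeded at 10k/well, incubated overnight at 37 °C in 5% CO₂, then given 2-fold serial compound dilutions in duplicate. After 48 h, luciferase was read with EnduRen live-cell substrate. EC50 came from four-parameter logistic fits of dose-response curves.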

dengue virus type 2 = experiment: Antiviral activity against DENV2 infected in human Huh7 cells; assay type: functional, organism-based; settings: Huh-7; in short: as §1
dengue virus type 3 = experiment: Antiviral activity against DENV3 infected in human Huh7 cells; assay type: functional, organism-based; settings: Huh-7; in short: as §1
dengue virus type 4 = experiment: Antiviral activity against DENV4 infected in human Huh7 cells; assay type: functional, organism-based; settings: Huh-7; in short: as §1
Huh-7 = experiment: Cytotoxicity against human HuH7 cells infected with DENV2 assessed as reduction in cell viability; assay type: cell-based
In short: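 Cytotoxicity was read in Huh7 cells stably carrying the DENV-2 Renilla luciferase replicon. Cells were seeded at 10k/well, incubated overnight at 37 °C in 5% CO₂, then given 2-fold serial compound dilutions in duplicate for 48 h. After the live-cell luciferase read, CellTiter-Glo was added to the same wells to measure viability.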

Row | EC50 (dengue virus type 1) | EC50 (dengue virus type 2) | EC50 (dengue virus type 3) | EC50 (dengue virus type 4) | SMILES | CC50 (Huh-7)
1 | 2400 nM | 110 nM | 6 nM | > 10000 nM | O=C1CC2(C(=O)Nc3ccc(Cl)cc32)c2cnn(Cc3ccc(Cl)cc3)c2N1 (stereo not drawn) | > 10000 nM
2 |  | 3200 nM |  |  | NC(=O)C1C(=O)Nc2c(cnn2Cc2ccc(Cl)cc2)C12C(=O)Nc1ccc(Cl)cc12 (stereo not drawn) | 50000 nM
3 | 2500 nM | 1800 nM | 25 nM | > 5000 nM | Cc1nn(Cc2ccc(Cl)cc2)c2c1C1(CC(=O)N2)C(=O)Nc2ccc(Cl)cc21 (stereo not drawn) | > 10000 nM
4 |  | 4400 nM |  |  | O=C1CC2(C(=O)Nc3ccc(Cl)cc32)c2cn(Cc3ccc(Cl)cc3)nc2N1 (stereo not drawn) | > 10000 nM
5 |  | 1900 nM |  |  | O=C1CC2(C(=O)Nc3ccc(Cl)cc32)c2c(C3CC3)nn(Cc3ccc(Cl)cc3)c2N1 (stereo not drawn) | > 10000 nM
6 |  | 4200 nM |  |  | O=C1CC2(C(=O)Nc3ccc(Cl)cc32)c2cnn(Cc3ccc(F)cc3)c2N1 (stereo not drawn) | 
7 | 1800 nM | 50 nM | 19 nM | > 5000 nM | O=C1CC2(C(=O)Nc3ccc(Cl)cc32)c2cnn(Cc3ccc(Cl)c(F)c3)c2N1 (stereo not drawn) | > 10000 nM
8 | 1800 nM | 62 nM | > 5000 nM | > 5000 nM | O=C1CC2(C(=O)Nc3ccc(Cl)cc32)c2cnn(Cc3ccc(Cl)c(Cl)c3)c2N1 (stereo not drawn) | > 10000 nM
9 |  | > 5000 nM |  |  | COC(=O)c1ccc(Cn2ncc3c2NC(=O)CC32C(=O)Nc3ccc(Cl)cc32)cc1 (stereo not drawn) | 
10 |  | > 5000 nM |  |  | N#Cc1ccc(Cn2ncc3c2NC(=O)CC32C(=O)Nc3ccc(Cl)cc32)cc1 (stereo not drawn) | 
11 |  | 8600 nM |  |  | N#CC1C(=O)Nc2c(cnn2Cc2ccc(Cl)cc2)C12C(=O)Nc1ccc(Cl)cc12 (stereo not drawn) | 50000 nM
12 |  | 1100 nM |  |  | O=C1CC2(C(=O)Nc3ccc(Cl)cc32)c2cn(Cc3ccc(Cl)c(Cl)c3)nc2N1 (stereo not drawn) | > 10000 nM
13 |  | > 5000 nM |  |  | N#Cc1cn(Cc2ccc(Cl)cc2)c2c1C1(CC(=O)N2)C(=O)Nc2ccc(Cl)cc21 (stereo not drawn) | 
14 | 2300 nM | 140 nM | 390 nM | > 5000 nM | O=C1CC2(C(=O)Nc3ccc(Cl)cc32)c2cnn(Cc3ccc(Cl)cc3F)c2N1 (stereo not drawn) | > 10000 nM
15 |  | > 5000 nM |  |  | O=C1CC2(C(=O)Nc3ccc(Cl)cc32)c2cnn(Cc3ccc(C(=O)O)cc3)c2N1 (stereo not drawn) | 
16 |  | > 5000 nM |  |  | CS(=O)(=O)c1ccc(Cn2ncc3c2NC(=O)CC32C(=O)Nc3ccc(Cl)cc32)cc1 (stereo not drawn) | 

Row | SMILES | EC50 (dengue virus type 1) | EC50 (dengue virus type 2) | EC50 (dengue virus type 3) | EC50 (dengue virus type 4) | CC50 (Huh-7)
17 | CC(=O)C1C(=O)Nc2c(cnn2Cc2ccc(Cl)cc2)C12C(=O)Nc1ccc(Cl)cc12 (stereo not drawn) |  | > 10000 nM |  |  | > 20000 nM
18 | O=C1CC2(C(=O)Nc3ccc(Cl)cc32)c2cnn(Cc3ccc(C(F)(F)F)cc3C(F)(F)F)c2N1 (stereo not drawn) | 1600 nM | 38 nM | 17 nM | > 5000 nM | > 10000 nM
